Entries after “also recorded” stand apart in the source; their conditions may differ.
Test system: Nrf2 target genes GSTM3, NQO1, or HMOX1 in NCM460D cells
Assay: RT-qPCR of Nrf2 target genes in NCM460D cells
Assay type: cell-based
Conditions: 24 h incubation at 1, 10 and 100 μM, RT-PCR
In short: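 NCM460D cells exposed to test compound at 1, 10 and 100 μM for 24 h. Positive controls were a reference Keap1-Nrf2 PPI inhibitor (1, 10, 100 μM) and CDDO (10 and 100 nM); 0.1 % DMSO served as the negative control. RNA was quantified, reverse-transcribed to cDNA, and GSTM3, NQO1 and HMOX1 were measured by RT-qPCR, normalized to endogenous GAPDH.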

Structure (SMILES) | transcriptional induction of Nrf2 target genes NQO1, GSTM3 and HMOX1
Cc1ccc(S(=O)(=O)N(CC(=O)O)c2ccc(N(CC(=O)O)S(=O)(=O)c3ccc(C)cc3)c(OCC(=O)O)c2)cc1 [8g, 2,2′-((2-(Carboxymethoxy)-1,4-phenylene)bis(tosylazanediyl))diacetic acid] | less transcriptional induction; also recorded: relatively low expressions
Cc1ccc(S(=O)(=O)N(CC(=O)O)c2cc(CCC(=O)O)c(N(CC(=O)O)S(=O)(=O)c3ccc(C)cc3)c3ccccc23)cc1 [17b, 2,2′-((2-(2-Carboxyethyl)naphthalene-1,4-diyl)bis(tosylazanediyl))diacetic acid] | similarly high effects
Cc1ccc(S(=O)(=O)N(CC(=O)O)c2cc(OCC(=O)O)c(N(CC(=O)O)S(=O)(=O)c3ccc(C)cc3)c3ccccc23)cc1 [compound 18, 2,2′-((2-(Carboxymethoxy)naphthalene-1,4-diyl)bis(tosylazanediyl))diacetic acid] | similarly high effects

Reference: paper PMC10794003 (European journal of medicinal chemistry, 2023)
